Screening data deposited in PubChem by Sanford-Burnham Center for Chemical Genomics.
A3A deaminase: inhibitors of human APOBEC3A DNA deaminase. recombinant A3A, FAM/TAMRA ssDNA deamination fluorescence. inhibition, % at 20 µM. 0.41% of 330,000 active. AID 493011;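 active means at least 40% inhibition at 20 µM here, with at most 30% in a related deaminase screen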
Target sequence (P31941 whole entry, looked up): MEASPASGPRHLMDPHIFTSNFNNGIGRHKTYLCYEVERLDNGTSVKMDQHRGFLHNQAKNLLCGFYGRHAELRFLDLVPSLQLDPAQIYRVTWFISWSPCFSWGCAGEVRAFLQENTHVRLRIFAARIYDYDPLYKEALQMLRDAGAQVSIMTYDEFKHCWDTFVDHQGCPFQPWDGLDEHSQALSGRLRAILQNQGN
APJ antagonist: blocks the human apelin receptor APJ. 0.32% of 330,000 active. CHO-K1 APJ beta-arrestin complementation, luminescence. AID 2521. inhibition, % at 20 µM. P35414;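 active means inhibition above about 40% at 20 µM, limit read from the data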;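 further: cells challenged with 10 nM apelin-13 agonist together with compound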
APJ agonist: activates the human apelin receptor APJ; CHO-K1 APJ PathHunter beta-arrestin, luminescence; 0% DMSO wells, 100% apelin; 0.11% of 330,000 active; P35414; activation, % at 20 µM;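 active means activation more than six SD over the plate average, tested at 20 µM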
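Test system: CHO-K1 APJ beta-arrestin complementation cell line | Compound: Single test compound dose, 20 µM final, 1% DMSO | Incubation: Compound 90 min 25 °C, reagent 1 h | Measured by: beta-gal luminescence | Read-out basis: APJ–arrestin association signal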
CCR6 antag: CCR6 (human) receptor antagonism. inhibition, % at 20 µM. P51684. CHO-K1 CCR6 PathHunter beta-arrestin, luminescence, CCL20-stimulated. 0.49% of 340,000 active. AID 493098;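 active means compounds whose inhibition of the agonist-driven luminescence signal at 20 µM reaches about 50%, limit read from the data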;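 further: cells stimulated with CCL20 at 14 nM final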
CXCR6 block: CXCR6 (human) receptor inhibition | O00574 | CHO-K1 PathHunter CXCR6 beta-arrestin, luminescence | inhibition, % at 20 µM | 0.36% of 360,000 active; in the data active means inhibition above about 34%, passing the limit was not always enough;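 further: antagonist mode with CXCL16 agonist at 10 nM final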
Target sequence (O00574 whole entry, looked up): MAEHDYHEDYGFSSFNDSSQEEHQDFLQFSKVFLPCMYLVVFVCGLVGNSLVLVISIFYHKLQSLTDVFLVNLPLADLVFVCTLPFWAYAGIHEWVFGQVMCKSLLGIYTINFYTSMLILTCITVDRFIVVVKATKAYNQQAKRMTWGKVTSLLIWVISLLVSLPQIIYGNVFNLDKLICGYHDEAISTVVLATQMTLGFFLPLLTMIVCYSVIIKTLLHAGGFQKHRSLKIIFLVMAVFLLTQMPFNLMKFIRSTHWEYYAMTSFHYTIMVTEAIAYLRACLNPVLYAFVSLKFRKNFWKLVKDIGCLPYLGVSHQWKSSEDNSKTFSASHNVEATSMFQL
APOBEC3G inh: inhibitors of human APOBEC3G DNA deaminase; Q9HC16; recombinant A3G, ssDNA deamination FAM/TAMRA fluorescence; inhibition, % at 20 µM; 0.28% of 330,000 active; AID 493012;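 active means inhibition of at least 40% at 20 µM, with no more than 30% in the related APOBEC3A deaminase screen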
APJ antag conf: APJ receptor antagonism confirmation. shares compounds with APJ antagonist. APJ beta-arrestin recruitment, luminescence, antagonist mode. inhibition, % at 20 µM. 66% of 950 active; in the data active means inhibition above about 50%
Numbers stand for hits. Hits are enriched below; roughly 1.4% of the tested compounds scored in any of these assays.

CC1CCCC/C1=N\NC(=S)NCCc1ccccc1 (stereo unspecified) was read as A3A deaminase inactive, APJ antagonist inactive, APJ agonist inactive, CCR6 antag inactive, CXCR6 block inactive and APOBEC3G inh inactive.
`CN(C)C(=O)C#Cc1ccccc1` gave A3A deaminase inactive, APJ antagonist inactive, APJ agonist inactive, CCR6 antag inactive, CXCR6 block inactive and APOBEC3G inh inactive.
`Cc1ccc(N=Nc2c(=O)[nH]n3c(=O)cc(C)[nH]c23)cc1` gave A3A deaminase inactive, APJ antagonist 43, APJ agonist inactive, CCR6 antag inactive, CXCR6 block inactive, APOBEC3G inh inactive and APJ antag conf 62.
Cc1ccc(/C=C2\SC(=S)N(c3cccnc3)C2=O)cc1 was read as A3A deaminase inactive, APJ antagonist inactive, APJ agonist inactive, CCR6 antag inactive, CXCR6 block inactive and APOBEC3G inh inactive.
`O=CNc1ccccc1` gave A3A deaminase inactive, APJ antagonist inactive, APJ agonist inactive, CCR6 antag inactive, CXCR6 block inactive and APOBEC3G inh inactive.
COc1ccc(-c2cc3c(nn2)-c2ccccc2C3=O)cc1 was read as A3A deaminase inactive, APJ antagonist 40, APJ agonist inactive, CCR6 antag inactive, CXCR6 block inactive, APOBEC3G inh inactive and APJ antag conf 143.
For O=C(CN1C(=O)C2CC=CCC2C1=O)OCC(=O)c1ccc(Cl)c([N+](=O)[O-])c1 (stereo unspecified) the results were A3A deaminase inactive, APJ antagonist 79, APJ agonist inactive, CCR6 antag 79, CXCR6 block 58, APOBEC3G inh inactive and APJ antag conf 149.
`CCN(CC)CCCn1c2c(c(SCC(=O)Nc3cc(OC)cc(OC)c3)nc1=O)CCC2` gave A3A deaminase inactive, APJ antagonist 55, APJ agonist inactive, CCR6 antag inactive, CXCR6 block inactive, APOBEC3G inh inactive and APJ antag conf inactive.
For COc1ccccc1CNS(=O)(=O)CCNC(=O)c1ccccc1 the results were A3A deaminase inactive, APJ antagonist inactive, APJ agonist inactive, CCR6 antag inactive, CXCR6 block inactive and APOBEC3G inh inactive.
COc1ccc(S(=O)(=O)N2CCN(C(=O)c3sccc3-c3ccccc3)CC2)cc1 was read as A3A deaminase inactive, APJ antagonist inactive, APJ agonist inactive, CCR6 antag inactive, CXCR6 block inactive and APOBEC3G inh inactive.
`Cc1cc(=O)n2nc(N3CCCC(C(=O)NCc4ccco4)C3)sc2n1` (stereo unspecified) gave A3A deaminase inactive, APJ antagonist 50, APJ agonist inactive, CCR6 antag inactive, CXCR6 block inactive, APOBEC3G inh inactive and APJ antag conf inactive.
Screening CC1(C)OC(=O)C2=C(C[C@@H](C3CC3)O[C@@H]2C2CC2)O1 returned CXCR6 block inactive.
For CCN1/C(=C\c2ccc3cc(C)ccc3[n+]2CC)Sc2cc(C)c(C)cc21 the results were CCR6 antag inactive and CXCR6 block inactive.
CCOc1cc(/C=C2\SC(=O)N(CC(=O)Nc3ccccc3F)C2=O)cc([N+](=O)[O-])c1O was read as A3A deaminase inactive, APJ antagonist 54, APJ agonist inactive, CCR6 antag inactive, CXCR6 block inactive, APOBEC3G inh inactive and APJ antag conf 79.
COc1cc2[nH]c(=O)c(C(=O)NCc3ccccc3Cl)c(O)c2cc1OC was read as A3A deaminase inactive, APJ antagonist inactive, APJ agonist inactive, CCR6 antag inactive, CXCR6 block inactive and APOBEC3G inh inactive.
COC(=O)[C@]1(C)N[C@H](CN(C)C(=O)Nc2ccccc2)[C@@H]2C(=O)N(C)C(=O)[C@@H]21 was read as A3A deaminase inactive, APJ antagonist inactive, APJ agonist inactive, CCR6 antag inactive, CXCR6 block inactive and APOBEC3G inh inactive.
`Cc1cc([N+](=O)[O-])ccc1NC(=S)NC(=O)C(c1ccccc1)c1ccccc1` gave A3A deaminase inactive, APJ antagonist 42, APJ agonist inactive, CCR6 antag 53, CXCR6 block inactive, APOBEC3G inh inactive and APJ antag conf 52.
`O=C1CCN(Cc2ccc(Br)cc2)CCN1[C@H](CO)Cc1ccccc1` gave A3A deaminase inactive, APJ antagonist 45, APJ agonist inactive, CCR6 antag inactive, CXCR6 block inactive, APOBEC3G inh inactive and APJ antag conf inactive.
`CCNc1nc(NCC)n2c(SCC(=O)Nc3ccc(NC(C)=O)cc3)nnc2n1` gave A3A deaminase inactive, APJ antagonist inactive, APJ agonist inactive, CCR6 antag inactive, CXCR6 block inactive and APOBEC3G inh inactive.
`CC(=O)C1=C(c2cccc([N+](=O)[O-])c2)N(C(C)=O)n2c(C)nnc2S1` gave A3A deaminase inactive, APJ antagonist 107, APJ agonist inactive, CCR6 antag 70, CXCR6 block inactive, APOBEC3G inh inactive and APJ antag conf 154.
`N#Cc1cnc(Nc2nc3ccccc3o2)nc1-c1ccccc1` gave A3A deaminase inactive, APJ antagonist 52, APJ agonist inactive, CCR6 antag 55, CXCR6 block inactive, APOBEC3G inh inactive and APJ antag conf inactive.
For CCC(OC(=O)c1ccco1)C(=O)NC1CCCC1 (stereo unspecified) the results were A3A deaminase inactive, APJ antagonist inactive, APJ agonist inactive, CCR6 antag inactive, CXCR6 block inactive and APOBEC3G inh inactive.
`COc1cc2c(=O)n(CCC(=O)NCC3CCCO3)c(=O)n(CC(=O)Nc3ccccc3C)c2cc1OC` (stereo unspecified) gave A3A deaminase inactive, APJ antagonist inactive, APJ agonist inactive, CCR6 antag inactive, CXCR6 block inactive and APOBEC3G inh inactive.
`Cc1c(CN2CCc3c([nH]c4ccccc34)C2CC(C)C)cnn1C` (stereo unspecified) gave A3A deaminase inactive, APJ antagonist inactive, APJ agonist inactive, CCR6 antag inactive, CXCR6 block inactive and APOBEC3G inh inactive.
For CCc1ccc(-n2c(=S)sc3c(=O)n(-c4ccccc4C)c(SCC(=O)O)nc32)cc1 the results were A3A deaminase inactive, APJ antagonist inactive, APJ agonist inactive, CCR6 antag inactive, CXCR6 block inactive and APOBEC3G inh inactive.
Screening c1ccc(-c2nnc(-c3ccccc3)nn2)cc1 returned A3A deaminase inactive, APJ antagonist inactive, APJ agonist inactive, CCR6 antag inactive, CXCR6 block inactive and APOBEC3G inh inactive.
Cc1ccc(NNC(=O)c2cc(C(C)(C)C)nn2Cc2ccccc2)cc1 was read as A3A deaminase inactive, APJ antagonist 41, APJ agonist inactive, CCR6 antag inactive, CXCR6 block inactive, APOBEC3G inh inactive and APJ antag conf 103.
